Test: Permeability of compound by PAMPA at pH 7.4
Assay type: ADME
Conditions: not given
Summary of the method: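 Parallel artificial membrane permeation assay at pH 7.4, read as permeability in 10^-6 cm/s. Mean of a single triplicate experiment.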

Question: With `CCCN(C(=O)c1csc(-c2ccc(S(C)(=O)=O)c([N+](=O)[O-])c2)n1)c1ccccc1` as the compound, how does the permeability read?
Answer: 16200 nm/s

Question: Which permeability does the source give for `CCc1nc(-c2ccc(S(C)(=O)=O)c([N+](=O)[O-])c2)sc1C(=O)N1CC2(C)CC1CC(C)(C)C2` (centres undefined) here?
Answer: 9490 nm/s

Question: With `CS(=O)(=O)c1ccc(-c2nc(C(F)(F)F)c(C(=O)N3CCc4ccccc4C3)s2)cc1[N+](=O)[O-]` as the compound, how does the permeability read?
Answer: 840 nm/s

Question: With `CS(=O)(=O)c1ccc(C(=O)OCC(=O)NC23CC4CC(CC(C4)C2)C3)cc1[N+](=O)[O-]` as the compound, how does the permeability read?
Answer: 1670 nm/s

Question: Which permeability does the source give for `CC1(C)CC2CC(C)(CN2C(=O)c2sc(-c3ccc(S(C)(=O)=O)c([N+](=O)[O-])c3)nc2C(F)(F)F)C1` (centres undefined) here?
Answer: 80 nm/s

Question: With `CCc1nc(-c2ccc(S(C)(=O)=O)c([N+](=O)[O-])c2)sc1C(=O)N1CCCCC1` as the compound, how does the permeability read?
Answer: 6570 nm/s

Question: For `CN(Cc1cccc(F)c1)C(=O)c1sc(-c2ccc(S(C)(=O)=O)c([N+](=O)[O-])c2)nc1C(F)(F)F`, which permeability is on record?
Answer: 2710 nm/s

Question: With `Cc1nc(-c2ccc(S(C)(=O)=O)c([N+](=O)[O-])c2)sc1C(=O)N1CCC(C)CC1` as the compound, how does the permeability read?
Answer: 9120 nm/s

Question: With `CN(Cc1cccc(F)c1)C(=O)c1cnc(-c2ccc(S(C)(=O)=O)c([N+](=O)[O-])c2)s1` as the compound, how does the permeability read?
Answer: 10300 nm/s

Question: For `Cc1nc(-c2ccc(S(C)(=O)=O)c([N+](=O)[O-])c2)sc1C(=O)N1CC2(C)CC1CC(C)(C)C2` (centres undefined), which permeability is on record?
Answer: 14200 nm/s

Question: With `CN(Cc1ccccc1F)C(=O)c1sc(-c2ccc(S(C)(=O)=O)c([N+](=O)[O-])c2)nc1C(F)(F)F` as the compound, how does the permeability read?
Answer: 2210 nm/s

Question: For `Cc1nc(-c2ccc(S(C)(=O)=O)c([N+](=O)[O-])c2)sc1C(=O)N1CCCCC1`, which permeability is on record?
Answer: 2800 nm/s

Question: With `CN(Cc1ccccc1)C(=O)c1sc(-c2ccc(S(C)(=O)=O)c([N+](=O)[O-])c2)nc1C(F)(F)F` as the compound, how does the permeability read?
Answer: 15000 nm/s

Question: With `CS(=O)(=O)c1ccc(-c2nc(-c3ccccc3)c(C(=O)N3CCCCC3)s2)cc1[N+](=O)[O-]` as the compound, how does the permeability read?
Answer: 9710 nm/s

Question: Which permeability does the source give for `CS(=O)(=O)c1ccc(-c2nc(C(F)(F)F)c(C(=O)N3CCCCC3)s2)cc1[N+](=O)[O-]` here?
Answer: 7910 nm/s

Question: For `CS(=O)(=O)c1ccc(-c2ncc(C(=O)NC34CC5CC(CC(C5)C3)C4)s2)cc1[N+](=O)[O-]`, which permeability is on record?
Answer: 3790 nm/s

Question: Which permeability does the source give for `CC1Cc2ccccc2N1C(=O)c1sc(-c2ccc(S(C)(=O)=O)c([N+](=O)[O-])c2)nc1C(F)(F)F` (centres undefined) here?
Answer: 430 nm/s

Question: Which permeability does the source give for `CS(=O)(=O)c1ccc(-c2ncc(C(=O)N3CCCCC3)s2)cc1[N+](=O)[O-]` here?
Answer: 2870 nm/s

Same assay, conditions: read-out: permeability

Question: With `CC1CCN(C(=O)c2sc(-c3ccc(S(C)(=O)=O)c([N+](=O)[O-])c3)nc2C(F)(F)F)CC1` as the compound, how does the Papp read?
Answer: 7020 nm/s
